Test results taken from ChEMBL document CHEMBL1125777, “Nonpeptidic angiotensin II antagonists: synthesis and in vitro activity of a series of novel naphthalene and tetrahydronaphthalene derivatives” (J Med Chem, 1991).

Key:
Oryctolagus cuniculus = species: Oryctolagus cuniculus; test: Inhibition of all induced contractions of rabbit aortic rings; format: functional; settings: Aorta
In short: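 Thoracic aorta rings (2-3 mm) from male Chinchilla rabbits (2-2.5 kg), 2 g resting tension, modified Krebs-Henseleit, 37 °C, 95% O2/5% CO2, equilibrated ≥1 h. Isometric contraction to 10 nM angiotensin II every 20 min. After two control responses, graded compound concentrations (3-4 per ring) applied 5 min before each challenge. DMSO vehicle controls.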

[1] = target: T1, Type-1 angiotensin II receptor B (Rattus norvegicus, UniProt P29089); test: Binding affinity against angiotensin II receptor in rat smooth muscle cell preparations
T1 sequence (P29089 whole entry): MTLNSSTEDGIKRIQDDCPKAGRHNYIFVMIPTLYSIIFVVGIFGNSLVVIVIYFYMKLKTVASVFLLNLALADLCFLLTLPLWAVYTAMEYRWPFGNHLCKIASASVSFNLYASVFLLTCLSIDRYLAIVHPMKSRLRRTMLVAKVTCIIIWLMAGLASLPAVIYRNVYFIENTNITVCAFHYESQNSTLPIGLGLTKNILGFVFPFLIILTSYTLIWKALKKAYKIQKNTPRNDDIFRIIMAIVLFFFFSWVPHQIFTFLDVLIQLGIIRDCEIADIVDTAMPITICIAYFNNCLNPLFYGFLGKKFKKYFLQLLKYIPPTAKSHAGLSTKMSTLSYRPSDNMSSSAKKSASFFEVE
In short: (§1)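 Membranes from cultured rat aortic smooth muscle cells (passages 5-20, DMEM with 15% FCS). Bound/free separated by filtration, filter radioactivity counted. Nonspecific binding defined with 1 μM unlabeled AII. IC50 from four-parameter logistic fit. Duplicate tests.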

[2] = target: T1, Type-1 angiotensin II receptor B; test: Binding affinity against Angiotensin II receptor in rat smooth muscle cell preparations
In short: as §1, with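 “FCS). 20-60 μg protein incubated 60 min at 25 or 30 °C with radiotracer (150 pM) and varying unlabeled competitor concentrations.” for “FCS).”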

| IC50 (Oryctolagus cuniculus) [µM] | IC50 [1] [µM] | IC50 [2] [µM] | Compound |
| --- | --- | --- | --- |
| 0.3 | 1.1 | – | CCCCc1nc(CO)c(Cl)n1Cc1ccc2c(c1)CCC(C(=O)O)C2 (stereo not given) |
| 2.7 | 2.8 | – | CCCCc1nc(CO)c(Cl)n1Cc1ccc2c(c1)CCC(C)(C(=O)O)C2 (stereo not given) |
| 0.56 | – | – | CCCCc1nc(CO)c(Cl)n1Cc1ccc2c(c1)CCC(c1nnn[nH]1)C2 (stereo not given) |
| – | – | 20 | CCCCc1nc(Cl)c(CO)n1Cc1ccc2ccc(-c3nn[nH]n3)cc2c1 |
| 1.2 | 8.9 | – | CCCCc1nc(Cl)c(CO)n1Cc1ccc2c(c1)CCC(C(=O)O)C2 (stereo not given) |
| 1.9 | 5.4 | – | CCCCc1nc(Cl)c(CO)n1Cc1ccc2c(c1)CCC(c1nnn[nH]1)C2 (stereo not given) |
| 2.2 | – | – | CCCCc1nc(Cl)c(CO)n1Cc1ccc2c(c1)CCC(C)(C(=O)O)C2 (stereo not given) |
| 0.7 | 1.1 | – | CCCCc1nc(Cl)c(CO)n1Cc1cccc2c(-c3nn[nH]n3)cccc12 |
| 2.6 | 4.1 | – | CCCCc1nc(Cl)c(CO)n1Cc1cccc2cc(-c3nnn[nH]3)ccc12 |
| 1.6 | 0.6 | – | CCCCc1nc(Cl)c(CO)n1Cc1ccc2cc(-c3nn[nH]n3)ccc2c1 |
| 0.12 | – | 0.2 | CCCCc1nc(CO)c(Cl)n1Cc1ccc2cc(-c3nnn[nH]3)ccc2c1 |
| 0.024 | – | – | CCCCc1nc(Cl)c(CO)n1Cc1ccc(-c2ccccc2-c2nnn[nH]2)cc1 [LOSARTAN] |
